Measurements: ChEMBL document CHEMBL4513216, “Probing the Open Global Health Chemical Diversity Library for Multistage-Active Starting Points for Next-Generation Antimalarials” (ACS Infect Dis, 2020)

Assay: Toxicity liver stage against HepG2, at 10uM
Assay type: cell-based
Set-up: test concentration 10 uM, cell line HepG2-A16-CD81EGFP
Settings: human, HepG2-A16-CD81EGFP cells; read-out: INHIBITION
How it was run: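 Uninfected HepG2-A16-CD81EGFP cells, 3 × 10^3 per well, 1536-well, plated on prespotted compound at 10 μM final, parasite-free screening media added to match infected plates; puromycin 10 μM positive, DMSO 0.5% negative; run in parallel with 48 h PbLuc assay at 37 °C, 5% CO2; viability by CellTiter-Glo luminescence, normalized to controls.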

Row | Compound | cytotoxicity at 10 µM [%]
1 | Cn1nc(C#N)c2c1CN(C(=O)c1cccnc1)CCC2 | 2.22
2 | COCC(=O)N1C[C@H]2CNC[C@@]2(C(=O)NCc2c(C)noc2C)C1 | 0.753
3 | CNS(=O)(=O)c1ccc(C(=O)N2CCCC(n3cccn3)C2)cc1 (stereo unspecified) | -7.95
4 | COc1ccccc1CNCCc1cccc(C(N)=O)c1 | 3.65
5 | O=C(c1cccnc1N1CCOCC1)N1CCCC(n2cccn2)C1 (stereo unspecified) | 0.985
6 | CCCN1C(=O)c2ccccc2C1OC (stereo unspecified) | -10.1
7 | O=C1CC(c2ccco2)c2sc(C(=O)O)c(-c3ccccc3)c2N1 (stereo unspecified) | 19.1
8 | COCCn1c2c(ccc1=O)CCN(C(=O)Cc1cccs1)CC2 | 1.44
9 | COc1cn(CC(=O)N2CCC(c3ccccc3)CC2)c(C)cc1=O | 1.11
10 | O=C(O)c1ccc2c(c1)C1(CCCCC1)CN2C(=O)c1cccs1 | 3.01
11 | Fc1ccc(N2CCCN(Cc3ccc(-c4cc[nH]n4)o3)CC2)cc1 | 0.898
12 | COCCNC(=O)N1CCN(C(C)C(=O)NC(C)C)CC1 (stereo unspecified) | 10.6
13 | CCOC(=O)N1CCN(C(=O)c2cc(-c3ccc(C)cc3)on2)CC1 | 5.68
14 | COc1cc(CN2CC[C@H](NC(C)=O)[C@@H](O)CC2)ccc1F | -9.19
15 | CCS(=O)(=O)N1CCCn2nnc(Cn3cccc3)c2C1 | 9.77
16 | Cc1cnc(N2CCC3(CC2)CC3CN(C)Cc2cccnc2)nc1 (stereo unspecified) | -0.37
17 | Cn1cc(CN2CC[C@H]3OCC[C@@H](C(=O)NCc4ccco4)[C@@H]3C2)cn1 | 6.79
18 | Cn1cc(C2CCCN2C(=O)CCn2c(=O)oc3ccccc32)cn1 (stereo unspecified) | 4.91
19 | Cc1cnn(CCNCC(=O)NCCOc2ccc(F)cc2)c1 | -4.45
20 | CN1CCCC1c1cccc(Cc2ccc(F)cc2)n1 (stereo unspecified) | 4.3
21 | COC1CN(C(=O)CC(C)(C)C)CCC(=O)N(C)c2ccccc21 (stereo unspecified) | -4.7
22 | CC(NC(=O)NC1CCN(Cc2ccncc2)CC1)c1ccc(F)cc1 (stereo unspecified) | 7.9
23 | N#Cc1cccc(OCCN2CCCC2C(=O)NC2CC2)c1 (stereo unspecified) | -3.78

Row | Compound | cytotoxicity at 10 µM [%]
24 | CC(=O)N1CCC2(CC1)CN(C(C)C)c1ccc(F)cc12 | -110
25 | CC(C)OC(=O)N1CCC(Cc2ccc(C(=O)O)cc2)C1 (stereo unspecified) | 3.38
26 | COCCN1CCN(Cc2cnc(C(C)C)nc2)CC1 | 10.6
27 | CCc1[nH]c2c(CNC(=O)C3CCS(=O)(=O)CC3)cc(C)cc2c1C | 1.87
28 | Cc1cn2c(n1)CCC(NC(=O)c1cnc(C)nc1C(C)C)C2 (stereo unspecified) | -0.144
29 | CC(=O)N1CCN(C(=O)CN(C)c2ccc(Cl)cn2)CC1 | 1.79
30 | COc1cnc(C2(O)CCN(C(=O)c3ccco3)CC2)c(OC)n1 | -7.02
31 | COc1cccc(-c2noc(C3CCN(Cc4cccs4)C3)n2)c1 (stereo unspecified) | -0.192
32 | CC(C)NC(=O)CCNC(=O)Nc1ccc(-n2cncn2)c(F)c1 | 0.485
33 | CCCc1n[nH]c(C2CN(C(=O)CCCn3ccnc3)CCO2)n1 (stereo unspecified) | -5.39
34 | Cc1ccc(NS(=O)(=O)c2cc3c(c(C(=O)O)c2)OCCO3)c(F)c1 | -9.36
35 | CN(CCC#N)C(=O)Cn1nnnc1C(C)(C)C | -46.3
36 | COCCCN1C(=O)CC[C@H]2CN(Cc3ccc4nonc4c3)CC[C@H]21 | 2.46
37 | O=C1NCCCc2[nH]c(Cc3cccc(Cl)c3)nc21 | 13
38 | Cc1ccccc1CSc1nc(N)cc(N2CC[C@@H](O)C2)n1 | 0.28
39 | O=c1oc(-c2ccc(F)cc2)nn1CCc1ccncc1 | -3.57
40 | O=C(c1cc(F)ccc1O)N1CCN(C2CCOCC2)CC1 | -4.9
41 | Cc1cc(NCCc2cnccn2)nc(-c2ccccc2O)n1 | 10.9
42 | Cc1[nH]c2ccc(C#N)cc2c1CCNc1ncnc2c1CCNCC2 | -11.2
43 | CCN(CC)CCN(CC(C)C)c1cc(C(F)(F)F)nc2ncnn12 | -5.39
44 | Cc1nc(CN2CCN(Cc3cc4n(n3)CCNC4)CC2)cs1 | -3.25
45 | Cc1cnn(CC2CN(CC(=O)Nc3cc(C)on3)CCO2)c1 (stereo unspecified) | -7.3
46 | O=C(c1ncc[nH]1)N1CCC(n2cc(-c3cccc(Cl)c3)nn2)CC1 | 5.28

Row | Compound | cytotoxicity at 10 µM [%]
47 | Cc1noc(-c2ccc(N(C)Cc3cccnc3)nc2)n1 | -1.24
48 | CCn1cc(CNc2ccc(F)c(N3CCCS3(=O)=O)c2)cn1 | -17
49 | Cc1cc(NCCCC(F)(F)F)n2nc(C)cc2n1 | 0.894
50 | CC(C)(C)n1cc(NCc2cscn2)cn1 | -6.08
51 | O=C(c1ccsc1)N1CCc2c(COCc3ccncc3)cncc2C1 | -1.48
52 | OCCNc1nccc(-c2c[nH]nc2-c2ccco2)n1 | -6.47
53 | NCc1cnn(-c2ccccc2C(=O)NCCc2ccncc2)c1 | 0.664
54 | CN(Cc1ccsc1)C(=O)CN1CCc2c(ncn2C)C1 | 2.83
55 | CN(C)C(C(=O)N1CCC(N2CCSCC2)CC1)c1ccccc1F (stereo unspecified) | 9.22
56 | NC(=O)CC1CCN(Cc2ccccc2OCC(F)(F)F)CC1 | -0.535
57 | CCn1cc(-c2cc(C(F)F)nc3sc(C(N)=O)c(N)c23)c(C)n1 | 3.04
58 | Cc1cccc(OCc2nnc(SCC3CCCN(C)C3)o2)c1 (stereo unspecified) | -2.8
59 | c1ccc(CNc2ncc(CN3CCCN4CCC[C@H]4C3)cn2)cc1 | -9.53
60 | CC1CCN(S(=O)(=O)NCc2ccccc2Cn2cccn2)CC1 | 7.4
61 | CN1CCCCC1CCC(=O)NCCCn1nccc1C1CC1 (stereo unspecified) | -22.9
62 | COCCOc1ncccc1C(=O)N(C)c1ccc(OC)nc1 | -44.4
63 | O=C(CC1CC1)NCc1cn2c(n1)CN(C(=O)c1cccnc1)CC2 | 1.03
64 | CN(C(=O)NCc1ccncc1)C1CCN(c2ccccc2)C1=O (stereo unspecified) | -13.5
65 | COc1nc(N2CCN(C(C)=O)CC2)ncc1Br | 0.27
66 | CNC(=O)NCC(CO)Cc1cccc(OC(F)(F)F)c1 (stereo unspecified) | -1.28
67 | CCN1CCCc2cc(CN3CCc4nc(C)[nH]c(=O)c4C3)ccc21 | 0.13
68 | Cc1cc(C)nc(Nc2cccc(C3CCCN(S(C)(=O)=O)C3)n2)n1 (stereo unspecified) | -9.62
69 | CCn1ccc(C(=O)N(C)Cc2cnn(-c3cccc(OC)c3)c2)n1 | 6.26

Row | Compound | cytotoxicity at 10 µM [%]
70 | O=C(NCCN1CCOCC1)Nc1cc(F)ccc1-n1cccn1 | -14.9
71 | Cc1ccc(OCCn2cnc3oc(C)c(C(=O)O)c3c2=O)cc1 | -8.17
72 | CC(C)CS(=O)(=O)CC(=O)NC1CCCCNC1=O (stereo unspecified) | -3.03
73 | N#Cc1ccccc1CN1CCCC(c2nccn2CC2CCC2)C1 (stereo unspecified) | -5.06
74 | CCCN(C(=O)c1ccncc1)c1nc2c(s1)CCc1c-2cnn1C | -14.6
75 | Cc1cc(NCCN)nc(-c2ccccc2O)n1 | 7.61
76 | Cn1c(=O)n(C)c2nc(Cl)c(CC(=O)c3ccc(F)cc3)n2c1=O | 6.28
77 | CN(CC(=O)N1CCN(CC(C)(C)O)CC1)c1ccc(Cl)cn1 | -2.87
78 | COCC(=O)NC1CC2(CCN(CCN(C)C)CC2)c2ccccc21 (stereo unspecified) | -113
79 | COCCn1ccnc1C1CCN(C(=O)CSc2nnc(C)s2)CC1 | 5.4
80 | CCc1ccc(CN2Cc3nccn3CC(CN3CCOCC3)C2)o1 (stereo unspecified) | -87.9
81 | COc1ccc(CN2C[C@@H](CN(C)CCO)[C@@H](CO)C2)cc1Cl | -5.88
82 | N#Cc1cccc(C(=O)N2CCC3(CCC(=O)N(C4CC4)C3)CC2)c1 | 0.194
83 | Cc1cc(=O)n2c(n1)SCC2CC(=O)NCc1cc(-c2ccco2)on1 (stereo unspecified) | -15.6
84 | COc1ccc(C2CC(=O)c3c(O)cc(O)cc3O2)cc1O (stereo unspecified) | -2.66
85 | Cc1nccc(CNC(=O)N(CCCO)C2CCc3ccccc32)n1 (stereo unspecified) | -27.3
86 | CC1c2cc(F)ccc2CCN1C(=O)c1[nH]c(=O)[nH]c(=O)c1N (stereo unspecified) | 7.78
87 | CN(CC(=O)NCc1ccccn1)CC1CCCN1c1cccnn1 (stereo unspecified) | -5.47
88 | Fc1cccc(N2CCCC3(C2)CN(c2cnccn2)CCO3)c1 (stereo unspecified) | 8.49
89 | CN(CC(=O)N1CCC(OCc2cccnc2)CC1)c1ccccc1 | 7.56
90 | CC(C#N)CSc1ccccc1NCC(=O)NCc1cccs1 (stereo unspecified) | 2.13
91 | CCCn1cc(NC(=O)c2ccc(N(C)CC)cc2)ccc1=O | -0.704
92 | CCCN1CCC(c2nc3ccc(-c4cccc(F)c4)cn3n2)CC1 | -125

Row | Compound | cytotoxicity at 10 µM [%]
93 | CS(=O)(=O)NCCCn1ccc2ccccc21 | 4.77
94 | CN(Cc1ccncn1)C(=O)C1(Oc2ccc(Cl)cc2)CCNCC1 | 18.5
95 | Cc1ccc(C(=O)N(C)Cc2ccc(Br)s2)c(=O)[nH]1 | 5.02
96 | O=C(O)C1(n2ccc(-c3ccco3)n2)CCN(Cc2ccccn2)CC1 | -137
97 | N[C@@H](C(=O)N1CCN(c2ccccc2Cl)C(=O)C1)c1ccccc1 | -0.823
98 | COc1ccc(-c2cnc3c(c2)CN(C2CC2)C(=O)CCN3)cc1 | 4.09
99 | C/C(Cl)=C/CNC(=O)C1CCC2(CC1)CN(C)C(=O)c1ccccc1O2 (stereo unspecified) | 4.52
100 | Cc1cc(C(=O)N2CCCC2)ccc1NCC(=O)N1CCOCC1 | -5
101 | CCCN1C(=O)[C@@H]2CC[C@H]1CN(S(=O)(=O)c1cccc(Cl)c1)C2 | -2.78
102 | COCCN1CCN(CCCc2nnnn2-c2ccccc2)CC1 | 5.04
103 | CC(NC(=O)NCCNc1cnccn1)c1cccs1 (stereo unspecified) | -3.79
104 | CC(C)CN1CCc2[nH]cnc2C12CCN(C(=O)c1ccc[nH]1)CC2 | 14.7
105 | CCC1=N[C@@]2(CC[C@@H]3CN(S(C)(=O)=O)C[C@@H]32)C(=O)N1CC(C)C | 2.58
106 | CCNC(=O)N(Cc1cccc(OC)c1)C1CCC(O)CC1 (stereo unspecified) | -4.83
107 | CC(=O)c1cccc(NC(=O)Cn2cc(I)cn2)c1 | -1.87
108 | O=C(CN1CC(c2ccccc2)CC1=O)N1CCN(c2nccs2)CC1 (stereo unspecified) | -1.7
109 | Fc1ccc(OCCCN2CC(n3cccn3)C2)cc1 | 2.16
110 | Cc1nn(C(C)C)c(C)c1NC(=O)c1cccnc1 | -1.57
111 | Cc1ccc(S(N)(=O)=O)cc1C(=O)N1C[C@@H](CN(C)C)[C@@H](CO)C1 | -0.187
